M1 antag: antagonists of rat M1 muscarinic receptor; CHO-M1 cells, Fluo-4 calcium, ACh EC80 antagonist mode; hits give low values; hit rate 3.4% among 64,000; B-score at 10 µM; P08482;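 active = calcium fluorescence response, raw or row-and-column corrected B-score, differing from the plate sample mean either way at a set confidence level, mostly lower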
HER2 expr 66K: lowers expression of human Her2 kinase; SKBR-3 HER2 protein level, AlphaScreen, 18-24 h; hits give low values; HER2 level % of control, % at 10 µM; P04626; hit rate 0.69% among 65,000; AID 645;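 active = HER2 level under 5% of the carrier-only control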;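 note: 100% = DMSO carrier and 0% = 500 nM PU-H71 HSP90 inhibitor; lower value means stronger loss of Her2 protein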
Target sequence (P04626 whole entry, looked up): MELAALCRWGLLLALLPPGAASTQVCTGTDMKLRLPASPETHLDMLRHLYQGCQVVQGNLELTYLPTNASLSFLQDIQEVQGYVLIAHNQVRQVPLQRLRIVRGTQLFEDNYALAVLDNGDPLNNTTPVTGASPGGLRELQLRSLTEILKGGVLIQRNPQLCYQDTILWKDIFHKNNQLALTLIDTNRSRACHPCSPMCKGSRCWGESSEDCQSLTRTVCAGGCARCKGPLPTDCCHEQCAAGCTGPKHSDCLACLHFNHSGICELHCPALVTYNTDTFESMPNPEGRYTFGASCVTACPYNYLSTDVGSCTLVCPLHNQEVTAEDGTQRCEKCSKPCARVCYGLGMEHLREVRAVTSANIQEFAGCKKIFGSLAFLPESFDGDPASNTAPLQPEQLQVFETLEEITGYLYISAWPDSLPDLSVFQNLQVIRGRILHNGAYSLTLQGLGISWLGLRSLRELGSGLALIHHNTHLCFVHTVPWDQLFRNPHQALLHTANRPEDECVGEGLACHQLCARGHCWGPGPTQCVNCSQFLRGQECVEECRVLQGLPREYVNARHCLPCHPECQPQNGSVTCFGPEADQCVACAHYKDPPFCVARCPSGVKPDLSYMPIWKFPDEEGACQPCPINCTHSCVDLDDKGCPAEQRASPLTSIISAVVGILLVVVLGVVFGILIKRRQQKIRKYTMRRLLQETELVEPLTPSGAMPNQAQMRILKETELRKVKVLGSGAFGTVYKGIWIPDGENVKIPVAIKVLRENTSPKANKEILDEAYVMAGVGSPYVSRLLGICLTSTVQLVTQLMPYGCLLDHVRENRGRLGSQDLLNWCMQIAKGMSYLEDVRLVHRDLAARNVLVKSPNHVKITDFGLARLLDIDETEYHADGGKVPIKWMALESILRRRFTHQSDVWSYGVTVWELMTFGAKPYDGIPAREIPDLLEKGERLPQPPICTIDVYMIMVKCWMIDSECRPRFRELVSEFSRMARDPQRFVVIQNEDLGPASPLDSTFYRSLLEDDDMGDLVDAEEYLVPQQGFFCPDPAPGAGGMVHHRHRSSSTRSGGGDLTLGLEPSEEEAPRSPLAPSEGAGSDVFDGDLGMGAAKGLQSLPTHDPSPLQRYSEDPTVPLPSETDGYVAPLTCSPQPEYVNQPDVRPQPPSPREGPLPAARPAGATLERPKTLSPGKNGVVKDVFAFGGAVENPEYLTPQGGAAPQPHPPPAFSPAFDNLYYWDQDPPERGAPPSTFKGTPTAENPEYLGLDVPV
M1 ag: M1 muscarinic receptor agonism; CHO-M1 cells, Fluo-4 calcium fluorescence, agonist mode; hits give high values; B-score at 10 µM; hit rate 3% among 64,000;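 active = fluorescence rise, raw or as B-score row- and column-corrected plate score, outside the 99.7% band of its plate's samples, either direction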
Cdc25B inh: human M-phase inducer phosphatase 2 inhibition | P30305 | recombinant Cdc25B, OMFP fluorescence Ex485/Em525 | inhibition, %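 (compounds tested at 10 µM final in the well)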 | hit rate 0.1% among 65,000 | AID 368; in the data active = inhibition above about 50%
HEK293 NFkB inh: lowers PMA/ionomycin-induced NF-kB signal in HEK293 cells | HEK-293 NF-kB luciferase reporter, luminescence | inhibition, % at 3 µM | hit rate 0.21% among 62,000 | AID 465;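 active = inhibition above the mean of all tested compounds plus 3 SD, cut at about 40% in these data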;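 note: 0% = stimulated DMSO wells and 100% = 10 µM reference inhibitor 5653914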
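Reagent: PMA plus ionomycin mix as NF-kB-activating stimulus. Assay system: NF-kB luciferase reporter HEK-293 cells. Technique: luminescence from luciferase substrate reagent. Incubation: 1 h compound pre-incubation, 16 h PMA/ionomycin at 37 °C. Benchmarks: DMSO only as uninhibited control, 10 µM reference inhibitor as full inhibition. Repeats: tested once.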
MKP-1 inh: blocks human MKP-1 phosphatase activity; P28562; inhibition, %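 (compounds tested at a single concentration somewhere between 10 and 100 µM)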; hit rate 0.15% among 65,000; recombinant MKP-1, OMFP hydrolysis fluorescence; AID 374;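 active = inhibition above about 50%, limit read from the data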;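 note: 0% = DMSO max control wells and 100% = wells with enzyme stopped by NaOH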
Active calls of the source: *. Rows were chosen to be rich in hits. Some 6.8% of all compounds tested hit in one or more screens of this group.

Screening CCOC(=O)Cn1nnnc1C(CC)N(Cc1cc2c(C)cc(C)cc2[nH]c1=O)C1CCCC1 (configuration not stated) returned M1 antag 0.98, HER2 expr 66K 96, M1 ag -0.26, Cdc25B inh -27, HEK293 NFkB inh 0 and MKP-1 inh 8.
For CC12CCC(C(=O)N(c3ccccn3)c3ccccn3)(OC1=O)C2(C)C (configuration not stated) the results were M1 antag -0.37, HER2 expr 66K 88, M1 ag 0.69, Cdc25B inh -8, HEK293 NFkB inh -2 and MKP-1 inh -31.
CCc1c(C)c(C#N)c2nc3ccccc3n2c1Nc1c(C)n(C)n(-c2ccccc2)c1=O was read as M1 antag -0.26, HER2 expr 66K 102, M1 ag -0.87, Cdc25B inh 7, HEK293 NFkB inh 25 and MKP-1 inh 0.
`c1cnc(N2CCN(c3ncnc4c3oc3ccccc34)CC2)nc1` gave M1 antag -1.5, HER2 expr 66K 73, M1 ag 3.2*, Cdc25B inh -9, HEK293 NFkB inh 7 and MKP-1 inh -35.
For COC(=O)CC1=C(C(=O)OC)C(c2ccc3c(c2Cl)OCO3)C(C#N)=C(N)O1 (configuration not stated) the results were M1 antag 0.089, HER2 expr 66K -22*, M1 ag 0.18, Cdc25B inh 2 and MKP-1 inh -16.
For COc1ccc(OC)c(NC(=O)CSc2nnc(N)s2)c1 the results were M1 antag -0.051, HER2 expr 66K 119, M1 ag 0.0018, Cdc25B inh -2, HEK293 NFkB inh 2 and MKP-1 inh 3.
Screening Cc1sc2ncnc(Sc3nnnn3-c3ccc(Cl)cc3)c2c1C returned M1 antag 0.28, HER2 expr 66K -13*, M1 ag -0.21, Cdc25B inh -20, HEK293 NFkB inh 21 and MKP-1 inh -10.
`CCCCCCNC(=O)C(C#N)c1nc2ccccc2nc1N1CCCC1` (configuration not stated) gave M1 antag 1.1*, HER2 expr 66K 105, M1 ag -0.099, Cdc25B inh 23, HEK293 NFkB inh 18 and MKP-1 inh 2.
Fc1ccc(Br)cc1C1C=C(c2ccc(Br)s2)Nc2ncnn21 (configuration not stated) was read as M1 antag -0.37, HER2 expr 66K 54, M1 ag 20*, Cdc25B inh 2, HEK293 NFkB inh 11 and MKP-1 inh 12.
COC(=O)c1ccccc1S(=O)(=O)N(Cc1ccco1)Cc1cc2cc(OC)ccc2[nH]c1=O was read as M1 antag -0.19, HER2 expr 66K 74, M1 ag 7.7*, Cdc25B inh 11, HEK293 NFkB inh 9 and MKP-1 inh -16.
Screening Cc1ccc(Cn2c(SCC(C)C)nc3c2c(=O)n(C)c(=O)n3C)cc1 returned M1 antag -0.14, HER2 expr 66K 66, M1 ag -0.31, Cdc25B inh -13, HEK293 NFkB inh 4 and MKP-1 inh -11.
`Cc1ccccc1N1CCN(c2ncnc3c2cnn3Cc2ccc(Cl)cc2)CC1` gave M1 antag -0.12, HER2 expr 66K 63, M1 ag 0.71, Cdc25B inh -13, HEK293 NFkB inh 22 and MKP-1 inh -1.
`CC(=O)c1c(C)[nH]c(C(=O)Nc2ccc3c(c2)OCCO3)c1C` gave M1 antag -0.83, HER2 expr 66K 100, M1 ag -0.034, Cdc25B inh 6, HEK293 NFkB inh -42 and MKP-1 inh -3.
`C=CCN=C(NC#N)SCc1ccccc1Cl` gave M1 antag -0.36, HER2 expr 66K -4.6*, M1 ag -0.54, Cdc25B inh -4, HEK293 NFkB inh 11 and MKP-1 inh 22.
Screening CCN1CCn2c3c(c4cc(Cl)ccc42)CCCC31 (configuration not stated) returned M1 antag 1.8*, HER2 expr 66K 101, M1 ag 0.034, Cdc25B inh -15, HEK293 NFkB inh 13 and MKP-1 inh -6.
For CSc1nncc(-c2ccc(F)cc2)n1 the results were M1 antag 2.6*, HER2 expr 66K 98, M1 ag 0.79, Cdc25B inh -7, HEK293 NFkB inh 12 and MKP-1 inh -13.
For COc1ccc(C(=O)NC(=O)Nc2cc(C)ccn2)cc1 the results were M1 antag 0.97, HER2 expr 66K 92, M1 ag 0.14, Cdc25B inh -2, HEK293 NFkB inh 59* and MKP-1 inh 4.
Screening OCCCc1nc2n(n1)C(c1cccs1)C=C(c1ccccc1)N2 (configuration not stated) returned M1 antag -15*, HER2 expr 66K 88, M1 ag 431*, Cdc25B inh -7, HEK293 NFkB inh 4 and MKP-1 inh 2.
c1ccc(CNC2=NCCC2)nc1 was read as M1 antag -0.23, HER2 expr 66K -27*, M1 ag 0.79, Cdc25B inh -9, HEK293 NFkB inh 13 and MKP-1 inh 3.
Screening CCCOc1ccc2oc(=O)c3c(c2c1)CCCN3C(=O)CN1CCN(c2ncccn2)CC1 returned M1 antag 0.36, HER2 expr 66K 85, M1 ag -0.051, Cdc25B inh -28, HEK293 NFkB inh 0 and MKP-1 inh 24.
Screening CCOc1ccccc1N(CC(=O)N1CCOCC1)S(=O)(=O)c1ccc(SC)cc1 returned M1 antag -0.43, HER2 expr 66K 113, M1 ag 0.36, Cdc25B inh -8, HEK293 NFkB inh 0 and MKP-1 inh 8.
`Cc1ccc(-c2nc(-c3ccccn3)no2)cc1` gave M1 antag -0.59, HER2 expr 66K 73, M1 ag 0.36, Cdc25B inh -1, HEK293 NFkB inh 80* and MKP-1 inh 9.
For Cc1ccc2c(CC(=O)Nc3sccc3C(N)=O)coc2c1 the results were M1 antag -0.46, HER2 expr 66K 94, M1 ag -0.9, Cdc25B inh 5, HEK293 NFkB inh -5 and MKP-1 inh 28.
For CCN1CCN(C(=O)C2CCN(C(=O)c3cc4sccc4n3CC)CC2)CC1 the results were M1 antag 0.13, HER2 expr 66K 107, M1 ag -0.15, Cdc25B inh 2, HEK293 NFkB inh 6 and MKP-1 inh -6.
For Cc1ccc(Cl)cc1NC(=O)Cn1cccc1 the results were M1 antag 0.12, HER2 expr 66K 85, M1 ag -0.015, Cdc25B inh -7, HEK293 NFkB inh 5 and MKP-1 inh 7.
For COc1ccc(OC)c(NC(=O)c2ccc(NC(C)=O)cc2)c1 the results were M1 antag -1.2, HER2 expr 66K 93, M1 ag -0.025, Cdc25B inh -5, HEK293 NFkB inh -2 and MKP-1 inh 7.
`Nc1ccc(C(=O)OCCCc2nc3ccccc3[nH]2)cc1` gave M1 antag 0.86*, HER2 expr 66K 84, M1 ag 0.32, Cdc25B inh -2, HEK293 NFkB inh 6 and MKP-1 inh 4.
